Data reported in ChEMBL document CHEMBL4376840, “Application of Fluorine- and Nitrogen-Walk Approaches: Defining the Structural and Functional Diversity of 2-Phenylindole Class of Cannabinoid 1 Receptor Positive Allosteric Modulators” (J Med Chem, 2020).
pEC50, pKi: −log10 of the molar value. Calls of active or inactive are those of the source.

Legend:
Cannabinoid receptor 1 [1] = target: T1, Cannabinoid receptor 1 (Homo sapiens, UniProt P21554); experiment: Positive allosteric modulatory activity at human CB1R expressed in CHO-K1 cells assessed as increase in CP55940-induced inhibition of forskolin-stimulated cAMP production after 30 mins in presence of CP55940 at EC20 concentration by hit-hunter cAMP assay; type: functional, cell-based
T1 sequence (P21554 whole entry): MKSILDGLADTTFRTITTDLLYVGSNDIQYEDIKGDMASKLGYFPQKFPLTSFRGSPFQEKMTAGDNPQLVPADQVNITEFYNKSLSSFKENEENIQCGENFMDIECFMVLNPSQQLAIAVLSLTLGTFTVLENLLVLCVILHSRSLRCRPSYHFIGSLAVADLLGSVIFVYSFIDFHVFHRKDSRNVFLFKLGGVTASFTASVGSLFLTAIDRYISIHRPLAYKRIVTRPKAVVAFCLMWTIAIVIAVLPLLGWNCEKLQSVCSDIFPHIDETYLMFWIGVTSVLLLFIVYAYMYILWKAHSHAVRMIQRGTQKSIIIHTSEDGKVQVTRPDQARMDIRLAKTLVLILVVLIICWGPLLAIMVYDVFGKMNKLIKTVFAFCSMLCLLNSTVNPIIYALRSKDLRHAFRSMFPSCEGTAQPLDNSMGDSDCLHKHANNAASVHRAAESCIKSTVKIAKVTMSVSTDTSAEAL
How it was run: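 Read-out was chemiluminescent cAMP detection, fit with a variable-slope 4-parameter regression. n = 1–3 independent experiments in duplicate.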

Cannabinoid receptor 1 [2] = target: Cannabinoid receptor 1 (Rattus norvegicus, UniProt P20272); experiment: Allosteric agonist activity at N-terminal GFP-tagged rat CB1R expressed in HEK293 cells assessed as inhibition of forskolin-induced cAMP production after 30 min by TR-FRET assay; type: functional, cell-based
Chain of Cannabinoid receptor 1 (Rattus norvegicus, UniProt P20272) (P20272 whole entry): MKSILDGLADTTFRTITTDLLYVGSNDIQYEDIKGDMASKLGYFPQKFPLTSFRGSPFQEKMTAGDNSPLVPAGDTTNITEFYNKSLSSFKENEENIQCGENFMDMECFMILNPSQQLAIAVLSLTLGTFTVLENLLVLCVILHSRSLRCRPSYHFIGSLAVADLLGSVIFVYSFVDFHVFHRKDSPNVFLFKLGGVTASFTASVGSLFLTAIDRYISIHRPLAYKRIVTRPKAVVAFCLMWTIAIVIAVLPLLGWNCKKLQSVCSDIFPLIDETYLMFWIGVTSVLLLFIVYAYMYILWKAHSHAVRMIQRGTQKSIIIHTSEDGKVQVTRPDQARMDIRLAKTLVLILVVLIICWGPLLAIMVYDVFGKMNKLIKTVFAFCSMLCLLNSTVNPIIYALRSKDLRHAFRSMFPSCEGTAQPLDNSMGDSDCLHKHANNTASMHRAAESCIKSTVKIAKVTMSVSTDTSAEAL
How it was run: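 HEK293 cells stably expressing N-terminal GFP-tagged rat CB1R were trypsin-EDTA dissociated and resuspended in HBSS with 0.1% BSA and 0.5mM IBMX at 500 cells/well. Cells got 5μM forskolin plus compound (1 pM – 10 μM) alone for 30 min. 4-parameter fit; Emin is the lower plateau. n ≥ 3, triplicate.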

[3] = target: Cannabinoid receptor 1 (Rattus norvegicus) (UniProt P20272); experiment: (§1) Positive allosteric modulatory activity at N-terminal GFP-tagged rat CB1R receptor expressed in HEK293 cells assessed as increase in CP55940-induced inhibition of forskolin-induced cAMP accumulation by measuring Emax for cAMP accumulation at low concentration of CP55940 at 0.001 microM after 30 mins by TR-FRET assay relative to forskolin; type: functional, cell-based
Chain of Cannabinoid receptor 1 (Rattus norvegicus) (P20272 whole entry): as above

[4] = target: Cannabinoid receptor 1 (Rattus norvegicus) (UniProt P20272); experiment: as §1, with “0.1” for “0.001”; type: functional, cell-based
Cannabinoid receptor 1 [5] = target: T1, Cannabinoid receptor 1; experiment: Displacement of [3H]CP55940 from human CB1R receptor expressed in CHO cell membranes after 60 mins by liquid scintillation spectrometry analysis
Cannabinoid receptor 1 [6] = target: T1, Cannabinoid receptor 1; experiment: Agonist activity at human CB1 receptor expressed in CHO cell membranes assessed as increase in G-protein coupling by measuring [35S]GTPgammaS binding after 90 mins in presence of [35S]GTPgammaS by liquid scintillation analysis relative to control; type: functional
How it was run: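 [35S]GTPγS binding to G protein in membranes from CHO cells stably expressing human CB1R, with test compound given alone. Data fit to a variable-slope 4-parameter nonlinear regression. n = 4–6 independent experiments in duplicate.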

Cannabinoid receptor 1 [7] = target: T1, Cannabinoid receptor 1; experiment: Allosteric agonist activity at human CB1R expressed in CHO-K1 cells assessed as inhibition of forskolin-induced cAMP accumulation by measuring cAMP accumulation at minimal level at higher concentrations after 90 mins by hit-hunter cAMP assay relative to forskolin; type: functional, cell-based
How it was run: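 HitHunter CHO-K1 hCB1R cells (20,000/well) were held overnight in Opti-MEM with 1% FBS. They were then co-treated at 37°C with 10 μM forskolin plus compound alone (0.10 nM – 10 μM) for 90 min. Chemiluminescent cAMP detection followed (two 60-min room-temperature steps). Data as % forskolin, variable-slope 4-parameter fit; Emin is the lower plateau. n ≥ 6, triplicate.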

Cannabinoid receptor 1 [8] = target: T1, Cannabinoid receptor 1; experiment: (§2) Positive allosteric modulatory activity at human CB1R expressed in CHO-K1 cells assessed as increase in CP55940-induced inhibition of forskolin-induced cAMP accumulation after 90 mins in presence of 100 nM CP55940 by hit-hunter cAMP assay; type: functional, cell-based
How it was run: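 Uses the HitHunter CHO-K1 hCB1R cAMP set-up above. Data normalized to % forskolin, 4-parameter fit. n ≥ 6, triplicate.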

Cannabinoid receptor 1 [9] = target: T1, Cannabinoid receptor 1; experiment: as §2, with “accumulation by measuring cAMP accumulation at minimal level at higher concentration” for “accumulation”, “assay relative to forskolin” for “assay”; type: functional, cell-based
How it was run: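 Uses the HitHunter CHO-K1 hCB1R cAMP set-up above. […] Data normalized to % forskolin, 4-parameter fit. n ≥ 6, triplicate.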

Cannabinoid receptor 1 [10] = target: T1, Cannabinoid receptor 1; experiment: Allosteric agonist activity at human CB1R expressed in CHO-K1 cells assessed as increase in beta arrestin2 recruitment after 90 mins by pathhunter beta-arrestin assay; type: cell-based
How it was run: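 PathHunter CHO-K1 hCB1R cells (20,000/well) were held overnight in Opti-MEM with 1% FBS. Compound alone (0.10 nM – 10 μM) was given at 37°C for 90 min, then detection solution for 60 min at room temperature and chemiluminescence was read.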

Cannabinoid receptor 1 [11] = target: T1, Cannabinoid receptor 1; experiment: Positive allosteric modulatory activity at human CB1R expressed in CHO-K1 cells assessed as increase in CP55940-induced beta arrestin2 recruitment after 90 mins in presence of 100 nM CP55940 by pathhunter beta-arrestin assay; type: cell-based
Cannabinoid receptor 1 [12] = target: T1, Cannabinoid receptor 1; experiment: Positive allosteric modulatory activity at human CB1R expressed in CHO-K1 cells assessed as maximal increase in CP55940-induced beta arrestin2 recruitment after 90 mins in presence of 100 nM CP55940 by pathhunter beta-arrestin assay relative to CP55940; type: cell-based
Mus musculus [13] = experiment: Antiallodynic activity in ip dosed CFA-induced mechanical allodynia CD1 mouse model assessed as increase in ipsilateral paw withdrawal threshold measured every 3 hrs for 2 days post treatment by Von Frey test; type: functional, organism-based
How it was run: (§3)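 Mice received CFA injection into one paw. Mechanical paw withdrawal thresholds were measured in the injected (ipsilateral) and contralateral paws after i.p. compound at 0.1, 0.3, 1, 3, 10 or 30 mg/kg, compared with vehicle-treated groups at the same times.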

Mus musculus [14] = experiment: Effect on contralateral paw withdrawl threshold in CFA-induced mechanical allodynia CD1 mouse model at 0.1 to 30 mg/kg, ip measured every 3 hrs for 2 days post treatment by Von Frey test; type: ADME, organism-based; conditions: in vivo, 48 h; how it was run: as §3
Mus musculus [15] = experiment: Antiallodynic activity against CFA-induced mechanical allodynia CD1 mouse model assessed as effect on ipsilateral paw withdrawal threshold at 30 mg/kg, ip after 4 hrs post treatment by Von Frey test; type: functional, organism-based
How it was run: (§4)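 Time course in the CFA model at 30 mg/kg i.p. Ipsilateral and contralateral mechanical paw withdrawal thresholds were followed from 30 min to 4 h post-injection in wild-type and CB1 knockout mice. Compared with vehicle by ANOVA and Bonferroni post hoc tests.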

Mus musculus [16] = experiment: Antiallodynic activity against CFA-induced mechanical allodynia CB1 receptor knockout CD1 mouse assessed as effect on ipsilateral paw withdrawal threshold at 30 mg/kg, ip measured for 0.5 to 4 hrs by Von Frey test; type: functional, organism-based; how it was run: as §4
Mus musculus [17] = experiment: Effect on contralateral paw withdrawl threshold in CFA-induced mechanical allodynia CB1 receptor knockout CD1 mouse model at 0.1 to 30 mg/kg, ip measured for 0.5 to 4 hrs by Von Frey test; type: ADME, organism-based; conditions: in vivo
[18] = Toxicity in C57BL/6 mouse assessed as effect on hypothermia at 0.1 to 10 mg/kg, ip after 15 mins by thermometric method; type: organism-based; conditions: in vivo
How it was run: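 Male C57BL/6 mice were given 0.1 – 10 mg/kg compound or vehicle (1:1:18 ethanol:cremaphor:saline). Body temperature was measured at 15 min and expressed relative to vehicle (100%). n = 5–6.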

Mus musculus [19] = experiment: Antinociceptive activity in ip dosed C57BL/6 mouse after 20 mins post treatment by warm water tail-flick assay; type: functional, organism-based
[20] = target: Cannabinoid receptor 1 (Rattus norvegicus) (UniProt P20272); experiment: Positive allosteric modulatory activity at N-terminal GFP-tagged rat CB1R receptor expressed in HEK293 cells assessed as downward shift in CP55940 dependent concentration response curve for inhibition of forskolin-induced cAMP accumulation after 30 mins by TR-FRET assay; type: functional, cell-based
[21] = buffer, pH 7.4, 2 h

Row | SMILES | pEC50 (Cannabinoid receptor 1 [1]) | pEC50 (Cannabinoid receptor 1 [2]) | Emax [3] | Emax [4] | pKi (Cannabinoid receptor 1 [5]) | Emax (Cannabinoid receptor 1 [6]) | Emin (Cannabinoid receptor 1 [7]) | pEC50 (Cannabinoid receptor 1 [8]) | Emin (Cannabinoid receptor 1 [9]) | pEC50 (Cannabinoid receptor 1 [10]) | pEC50 (Cannabinoid receptor 1 [11]) | Emax (Cannabinoid receptor 1 [12]) | Activity (Mus musculus [13]) | Activity (Mus musculus [14]) | Activity (Mus musculus [15]) | Activity (Mus musculus [16]) | Activity (Mus musculus [17]) | Activity [18] | Activity (Mus musculus [19]) | Activity [20] | further results
1 | O=[N+]([O-])CC(c1ccccc1F)c1c(-c2cccc(F)c2)[nH]c2c(F)cccc12 (configuration not stated) | 8.04 | 7.59 | 74% | 52% | 7.03 | 84% | 18% | 8.77 | 10% | < 5.00 | 5.46 | 130% | Dose-dependent effect | Non-Toxic | inactive | inactive | Non-Toxic | Non-Toxic | Dose-dependent effect | Dose-dependent effect | Kinetic_solubility [21]: 1.56 µM
2 | O=[N+]([O-])CC(c1ccccc1F)c1c(-c2cccc(F)c2)[nH]c2cc(F)ccc12 (configuration not stated) | 7.55 | 7.57 | 76% | 46% | 7.06 | 81% | 4.2% | 8.66 | 9% | 5.80 | 6.72 | 130% | Dose-dependent effect | Non-Toxic | inactive | inactive | Non-Toxic | Non-Toxic | Dose-dependent effect | Dose-dependent effect | Kinetic_solubility [21]: 1.56 µM
